Experimental data: ChEMBL document CHEMBL1933006, “Mechanistic analysis of muraymycin analogues: a guide to the design of MraY inhibitors” (J Med Chem, 2011)
≈ marks a conversion by molar mass, not a printed value. Calls of active or inactive are those of the source. The calls are words filed in the database; no cut-off is given here.

What was measured:
HepG2 = assay: Cytotoxicity against human HepG2 cells after 48 hrs by WST-8 assay; format: cell-based; settings: HepG2, 48 h
Outline: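 HepG2 cells in DMEM with 10% FBS were seeded at 1 × 10⁴ cells/well and treated 24 h later with varying concentrations for 48 h. WST-8 reagent was then added for 1.5 h at 37 °C, and absorbance read at 450 nm. Percentage growth inhibition was calculated against untreated cells, and IC50 was derived. Tunicamycin served as positive control.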

Enterococcus faecalis [1] = assay: Antibacterial activity against vancomycin-resistant Enterococcus faecalis SR7914 after 20 hrs by broth microdilution method; format: functional; settings: SR7914, 20 h
Outline: (§1)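 NCCLS broth microdilution in cation-adjusted Mueller–Hinton broth. Serial 2-fold compound dilutions were inoculated with 5 × 10⁴ CFU per 0.1 mL and incubated at 35 °C for 20 h before scoring the MIC.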

Staphylococcus aureus [2] = assay: Antibacterial activity against methicillin-sensitive […] Staphylococcus aureus ATCC 29213 after 20 hrs by broth microdilution method; format: functional; settings: ATCC 29213, 20 h; outline: as §1
Enterococcus faecalis [3] = assay: Antibacterial activity against Enterococcus faecalis ATCC 29212 after 20 hrs by broth microdilution method; format: functional; settings: ATCC 29212, 20 h; outline: as §1
Staphylococcus aureus [4] = assay: Antibacterial activity against methicillin-resistant Staphylococcus aureus isolate SR3637 after 20 hrs by broth microdilution method; format: functional; settings: isolate SR3637, 20 h; outline: as §1
Enterococcus faecium [5] = assay: Antibacterial activity against Enterococcus faecium ATCC 19434 after 20 hrs by broth microdilution method; format: functional; settings: ATCC 19434, 20 h; outline: as §1
Enterococcus faecium [6] = assay: Antibacterial activity against vancomycin-resistant Enterococcus faecium SR7917 after 20 hrs by broth microdilution method; format: functional; settings: SR7917, 20 h; outline: as §1
[7] = target: T1, Undecaprenyl-phosphate alpha-N-acetylglucosaminyl 1-phosphate transferase (Thermotoga maritima (strain ATCC 43589 / MSB8 / DSM 3109 / JCM 10099), UniProt Q9X1N5); assay: Inhibition of Thermotoga maritima WecA using radiolabeled UDP-[14C]GlcNAc as substrate after 30 mins
T1 sequence (Q9X1N5 whole entry): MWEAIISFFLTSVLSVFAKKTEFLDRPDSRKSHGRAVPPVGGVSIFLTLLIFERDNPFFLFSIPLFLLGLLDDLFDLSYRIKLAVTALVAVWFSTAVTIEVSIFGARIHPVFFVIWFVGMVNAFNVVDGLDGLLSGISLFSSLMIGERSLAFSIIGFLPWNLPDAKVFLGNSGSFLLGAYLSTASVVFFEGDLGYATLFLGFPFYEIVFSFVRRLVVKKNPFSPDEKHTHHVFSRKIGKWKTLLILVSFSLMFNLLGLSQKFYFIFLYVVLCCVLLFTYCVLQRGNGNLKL
Outline: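 Purified Thermotoga maritima WecA was assayed at pH 8 (100 mM Tris-HCl, 10 mM MgCl₂, 1.1 mM C₅₅-P, 0.16 mM UDP-[¹⁴C]GlcNAc, 92.7 mM Triton X-100), final concentrations. The reaction was started by enzyme, run 30 min at 65 °C and stopped at 100 °C for 1 min. C₅₅-PP-GlcNAc was separated by TLC and scanned. IC50 was relative to a no-inhibitor control, mean of triplicates.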

[8] = target: T2, Phospho-N-acetylmuramoyl-pentapeptide-transferase (Bacillus subtilis (strain 168), UniProt Q03521); assay: Noncompetitive inhibition of Bacillus subtilis MraY using […] as substrate after 30 mins by Lineweaver-Burk plot
T2 sequence (Q03521 whole entry): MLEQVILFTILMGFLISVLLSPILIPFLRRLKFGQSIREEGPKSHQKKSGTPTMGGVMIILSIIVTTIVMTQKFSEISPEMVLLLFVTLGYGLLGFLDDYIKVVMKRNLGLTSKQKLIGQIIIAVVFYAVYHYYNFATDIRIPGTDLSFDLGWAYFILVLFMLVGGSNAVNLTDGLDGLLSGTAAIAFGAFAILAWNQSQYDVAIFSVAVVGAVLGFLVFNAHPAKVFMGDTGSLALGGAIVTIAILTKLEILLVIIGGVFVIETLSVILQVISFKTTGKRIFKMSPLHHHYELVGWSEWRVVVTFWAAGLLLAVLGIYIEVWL

[9] = target: T2, Phospho-N-acetylmuramoyl-pentapeptide-transferase; assay: Competitive inhibition of Bacillus subtilis MraY using UDP-MurNAc-pentapeptide as substrate after 30 mins by Lineweaver-Burk plot
Outline: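 B. subtilis MraY was assayed at pH 7.5 (100 mM Tris-HCl, 40 mM MgCl₂, 250 mM NaCl, 8.4 mM N-lauroylsarcosine), started by enzyme and run 30 min at 37 °C. Initial rates were taken at 0.25–1.5 mM UDP-MurNAc-[¹⁴C]pentapeptide, fixed 1 mM C₅₅-P, and several inhibitor levels. Lipid I was separated by TLC and scanned. Ki came from Lineweaver–Burk plots assuming a ping-pong Bi Bi mechanism.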

Bacillus subtilis = assay: Antibacterial activity against Bacillus subtilis at 64 ug/ml; format: functional, organism-based

| Structure (SMILES) | IC50 (HepG2) [µg/mL] | MIC (Enterococcus faecalis [1]) [µg/mL] | MIC (Staphylococcus aureus [2]) [µg/mL] | MIC (Enterococcus faecalis [3]) [µg/mL] | MIC (Staphylococcus aureus [4]) [µg/mL] | MIC (Enterococcus faecium [5]) [µg/mL] | MIC (Enterococcus faecium [6]) [µg/mL] | IC50 [7] [µM] | Ki [8] [µM] | Ki [9] [µM] | Activity (Bacillus subtilis) |
| --- | --- | --- | --- | --- | --- | --- | --- | --- | --- | --- | --- |
| CCCCCCOc1ccc(-c2ccc([C@H](NC(=O)[C@@H](NC(=O)N[C@H](C(=O)O)C(C)C)[C@@H]3CCNC(=N)N3)C(=O)NCCCN[C@H](C(=O)O)[C@H](O[C@@H]3O[C@H](CN)[C@@H](O)[C@H]3O)[C@H]3O[C@@H](n4ccc(=O)[nH]c4=O)[C@H](O)[C@@H]3O)cc2)cc1 | > 100 | 8 (≈ 7.19 µM) | 4 (≈ 3.6 µM) | 8 (≈ 7.19 µM) | 8 (≈ 7.19 µM) | 4 (≈ 3.6 µM) | 4 (≈ 3.6 µM) |  |  |  |  |
| CCCCCCCCCCCCCCC[C@@H](NC(=O)[C@@H](NC(=O)N[C@H](C(=O)O)C(C)C)[C@@H]1CCNC(=N)N1)C(=O)NCCCN[C@H](C(=O)O)[C@H](O[C@@H]1O[C@H](CN)[C@@H](O)[C@H]1O)[C@H]1O[C@@H](n2ccc(=O)[nH]c2=O)[C@H](O)[C@@H]1O | > 100 | 4 (≈ 3.74 µM) | 2 (≈ 1.87 µM) | 2 (≈ 1.87 µM) | 4 (≈ 3.74 µM) | 0.5 (≈ 0.467 µM) | 0.25 (≈ 0.234 µM) | 1340 | 0.698 | 0.698 |  |
| CC(C)[C@H](NC(=O)N[C@H](C(=O)N[C@@H](CCCCCCCc1ccc(-c2ccccc2)cc1)C(=O)NCCCN[C@H](C(=O)O)[C@H](O[C@@H]1O[C@H](CN)[C@@H](O)[C@H]1O)[C@H]1O[C@@H](n2ccc(=O)[nH]c2=O)[C@H](O)[C@@H]1O)[C@@H]1CCNC(=N)N1)C(=O)O | > 100 | 16 (≈ 14.4 µM) | 4 (≈ 3.6 µM) | 4 (≈ 3.6 µM) | 4 (≈ 3.6 µM) | 4 (≈ 3.6 µM) | 8 (≈ 7.21 µM) |  |  |  |  |
| CCCCOc1ccc(-c2ccc(CC[C@H](NC(=O)[C@@H](NC(=O)N[C@H](C(=O)O)C(C)C)[C@@H]3CCNC(=N)N3)C(=O)NCCCN[C@H](C(=O)O)[C@H](O[C@@H]3O[C@H](CN)[C@@H](O)[C@H]3O)[C@H]3O[C@@H](n4ccc(=O)[nH]c4=O)[C@H](O)[C@@H]3O)cc2)cc1 | > 100 | 64 (≈ 57.5 µM) | 16 (≈ 14.4 µM) | 16 (≈ 14.4 µM) | 32 (≈ 28.8 µM) | 16 (≈ 14.4 µM) | 32 (≈ 28.8 µM) |  |  |  |  |
| CCCCCCCCCCCCCCC[C@H](NC(=O)[C@@H](NC(=O)N[C@H](C(=O)O)C(C)C)[C@@H]1CCNC(=N)N1)C(=O)NCCCN[C@H](C(=O)O)[C@H](O[C@@H]1O[C@H](CN)[C@@H](O)[C@H]1O)[C@H]1O[C@@H](n2ccc(=O)[nH]c2=O)[C@H](O)[C@@H]1O |  | 4 (≈ 3.74 µM) | 2 (≈ 1.87 µM) | 4 (≈ 3.74 µM) | 4 (≈ 3.74 µM) | 4 (≈ 3.74 µM) | 2 (≈ 1.87 µM) | 970 | 0.247 | 0.247 |  |
| CC(C)C[C@@H](NC(=O)[C@@H](NC(=O)N[C@H](C(=O)O)C(C)C)[C@@H]1CCNC(=N)N1)C(=O)NCCCN[C@H](C(=O)O)[C@H](O[C@@H]1O[C@H](CN)[C@@H](O)[C@H]1O)[C@H]1O[C@@H](n2ccc(=O)[nH]c2=O)[C@H](O)[C@@H]1O |  | > 64 | > 64 | > 64 | > 64 | > 64 | > 64 |  |  |  | inactive |
| CC(C)C[C@H](NC(=O)[C@@H](NC(=O)N[C@H](C(=O)O)C(C)C)[C@@H]1CCNC(=N)N1)C(=O)NCCCN[C@H](C(=O)O)[C@H](O[C@@H]1O[C@H](CN)[C@@H](O)[C@H]1O)[C@H]1O[C@@H](n2ccc(=O)[nH]c2=O)[C@H](O)[C@@H]1O [MURAMYCIN D2] |  | > 64 | > 64 | > 64 | > 64 | > 64 | > 64 |  |  |  | inactive |
| CC(C)C[C@@H](NC(=O)[C@@H](NC(=O)N[C@H](C(=O)O)C(C)C)[C@@H]1CCN=C(N)N1)C(=O)NCCCN[C@H](C(=O)O)[C@H](O[C@@H]1O[C@H](CN)[C@@H](O)[C@H]1O)[C@H]1O[C@@H](n2ccc(=O)[nH]c2=O)[C@H](O)[C@@H]1O |  |  |  |  |  |  |  | 1560 | 0.049 | 0.049 |  |
